Data from ChEMBL document CHEMBL3085642, “Synthesis and evaluation of novel 4-nitropyrrole-based 1,3,4-oxadiazole derivatives as antimicrobial and anti-tubercular agents” (Eur J Med Chem, 2013).
Values after ≈ are worked out from the molar mass of the structure shown.

Tests used:
Vero = assay: Cytotoxicity against african green monkey Vero cells after 72 hrs by MTT assay; type: cell-based; conditions: Chlorocebus sabaeus
Outline: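 Vero cells were exposed to compounds for 72 h. Viability was measured by cellular conversion of MTT into formazan (non-radioactive proliferation assay), and the cytotoxic concentration was reported as IC50.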

Candida albicans [1] = assay: Ratio of ampotericin-B MIC to compound MIC against Candida albicans; type: functional
Staphylococcus aureus [2] = assay: Ratio of ciprofloxacin MIC to compound MIC against methicillin-susceptible Staphylococcus aureus ATCC 35556; type: functional
Staphylococcus aureus [3] = assay: Ratio of ciprofloxacin MIC to compound MIC against Staphylococcus aureus ATCC 25923; type: functional
[4] = test system: Mycobacterium tuberculosis; assay: Antitubercular activity against Mycobacterium tuberculosis H37Rv after 7 days by resazurin microtitre assay; type: functional; conditions: 168 h
Candida albicans [5] = assay: Antifungal activity against Candida albicans after 48 hrs by two fold agar dilution method; type: functional
Outline: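 Two-fold serial dilutions in DMSO were tested against C. albicans by agar dilution. Cultures were incubated for 48 h at 35 °C and growth was monitored. MIC was taken as the lowest concentration (highest dilution) that arrested fungal growth.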

Staphylococcus aureus [6] = assay: Antibacterial activity against methicillin-resistant Staphylococcus aureus ATCC 43866 by broth dilution method; type: functional
Staphylococcus aureus [7] = assay: Antibacterial activity against methicillin-susceptible Staphylococcus aureus ATCC 35556 by broth dilution method; type: functional
Klebsiella pneumoniae = assay: Antibacterial activity against Klebsiella pneumoniae by two fold broth dilution method; type: functional
Escherichia coli = assay: Antibacterial activity against Escherichia coli ATCC 25922 by two fold broth dilution method; type: functional
Bacillus spizizenii = assay: Antibacterial activity against Bacillus subtilis ATCC 6633 by two fold broth dilution method; type: functional
Staphylococcus aureus [8] = assay: Antibacterial activity against Staphylococcus aureus ATCC 25923 by two fold broth dilution method; type: functional

SMILES | IC50 (Vero) [µM] | Ratio (Candida albicans [1]) | Ratio (Staphylococcus aureus [2]) | Ratio (Staphylococcus aureus [3]) | MIC [4] [µg/mL] | MIC (Candida albicans [5]) [µg/mL] | MIC (Staphylococcus aureus [6]) [µg/mL] | MIC (Staphylococcus aureus [7]) [µg/mL] | MIC (Klebsiella pneumoniae) [µg/mL] | MIC (Escherichia coli) [µg/mL] | MIC (Bacillus spizizenii) [µg/mL] | MIC (Staphylococcus aureus [8]) [µg/mL]
COc1cc(/C=C/c2nnc(-c3cc([N+](=O)[O-])cn3C)o2)ccc1O | 202 | 2 | 2 | 2 | 51.8 (≈ 151 µM) | 12.5 (≈ 36.5 µM) | 1.56 (≈ 4.56 µM) | 0.39 (≈ 1.14 µM) | 50 (≈ 146 µM) | 3.12 (≈ 9.13 µM) | 1.56 (≈ 4.56 µM) | 0.78 (≈ 2.28 µM)
Cn1cc([N+](=O)[O-])cc1-c1nnc(-c2ccc(C#N)cc2)o1 | 315 | 2 | 2 | 2 | 84.6 (≈ 287 µM) | 1.56 (≈ 5.28 µM) | 1.56 (≈ 5.28 µM) | 0.39 (≈ 1.32 µM) | 12.5 (≈ 42.3 µM) | 6.25 (≈ 21.2 µM) | 1.56 (≈ 5.28 µM) | 0.78 (≈ 2.64 µM)
COc1cccc(-c2nnc(-c3cc([N+](=O)[O-])cn3C)o2)c1 | 299 | 2 | 2 | 2 | 37.4 (≈ 125 µM) | 1.56 (≈ 5.2 µM) | 1.56 (≈ 5.2 µM) | 0.39 (≈ 1.3 µM) | 12.5 (≈ 41.6 µM) | 3.12 (≈ 10.4 µM) | 1.56 (≈ 5.2 µM) | 0.78 (≈ 2.6 µM)
COc1ccc(-c2nnc(-c3cc([N+](=O)[O-])cn3C)o2)cc1 | 281 | 2 | 2 | 2 | – | 1.56 (≈ 5.2 µM) | 1.56 (≈ 5.2 µM) | 0.39 (≈ 1.3 µM) | 12.5 (≈ 41.6 µM) | 6.25 (≈ 20.8 µM) | 1.56 (≈ 5.2 µM) | 0.78 (≈ 2.6 µM)
Cn1cc([N+](=O)[O-])cc1-c1nnc(-c2ccccc2OC(F)(F)F)o1 | 308 | 2 | 2 | 2 | 3.8 (≈ 10.7 µM) | 1.56 (≈ 4.4 µM) | 1.56 (≈ 4.4 µM) | 0.39 (≈ 1.1 µM) | 12.5 (≈ 35.3 µM) | 3.12 (≈ 8.82 µM) | 1.56 (≈ 4.4 µM) | 0.78 (≈ 2.2 µM)
Cn1cc([N+](=O)[O-])cc1-c1nnc(Cc2ccc(F)c3ccccc23)o1 | 119 | 2 | 2 | 2 | – | 1.56 (≈ 4.43 µM) | 1.56 (≈ 4.43 µM) | 0.39 (≈ 1.11 µM) | 12.5 (≈ 35.5 µM) | 6.25 (≈ 17.7 µM) | 1.56 (≈ 4.43 µM) | 0.78 (≈ 2.21 µM)
COc1cccc(OC)c1-c1nnc(-c2cc([N+](=O)[O-])cn2C)o1 | 177 | 2 | 2 | 2 | 32 (≈ 96.9 µM) | 1.56 (≈ 4.72 µM) | 1.56 (≈ 4.72 µM) | 0.39 (≈ 1.18 µM) | 12.5 (≈ 37.8 µM) | 6.25 (≈ 18.9 µM) | 1.56 (≈ 4.72 µM) | 0.78 (≈ 2.36 µM)
Cn1cc([N+](=O)[O-])cc1-c1nnc(C2CCCNC2)o1 (configuration not stated) | 611 | 2 | 2 | 2 | 35.6 (≈ 128 µM) | 1.56 (≈ 5.63 µM) | 1.56 (≈ 5.63 µM) | 0.39 (≈ 1.41 µM) | 12.5 (≈ 45.1 µM) | 3.12 (≈ 11.3 µM) | 1.56 (≈ 5.63 µM) | 0.78 (≈ 2.81 µM)
Cn1cc([N+](=O)[O-])cc1-c1nnc(-c2ccns2)o1 | 320 | 2 | 2 | 2 | – | 1.56 (≈ 5.63 µM) | 1.56 (≈ 5.63 µM) | 0.39 (≈ 1.41 µM) | 12.5 (≈ 45.1 µM) | 6.25 (≈ 22.5 µM) | 1.56 (≈ 5.63 µM) | 0.78 (≈ 2.81 µM)
Cn1cc([N+](=O)[O-])cc1-c1nnc(-c2cccc([N+](=O)[O-])c2O)o1 | 269 | 2 | 2 | 2 | – | 1.56 (≈ 4.71 µM) | 1.56 (≈ 4.71 µM) | 0.39 (≈ 1.18 µM) | 12.5 (≈ 37.7 µM) | 3.12 (≈ 9.43 µM) | 1.56 (≈ 4.71 µM) | 0.78 (≈ 2.35 µM)
Cn1cc([N+](=O)[O-])cc1-c1nnc(-c2cc3ccccc3[nH]2)o1 | 109 | 2 | 2 | 2 | – | 1.56 (≈ 5.04 µM) | 1.56 (≈ 5.04 µM) | 0.39 (≈ 1.26 µM) | 12.5 (≈ 40.4 µM) | 6.25 (≈ 20.2 µM) | 1.56 (≈ 5.04 µM) | 0.78 (≈ 2.52 µM)
